Apaf-1 act: activators of human Apaf-1 apoptosome, primary screen, biochemical, DEVD-Rh110 fluorescence, uHTS | Apoptotic protease-activating factor 1 (Homo sapiens), O14727 | activity change, negative = activation, % at 20 µM | 330,000 tested, 0.31% active | Apaf-1 apoptosome caspase-3 activation; active compounds read low;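 active = activity change at or below -40% at 20 µM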
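Schedule: 30 min preincubation, 50 min reaction, room temperature / System: biochemical Apaf-1 apoptosome reconstitution / Medium: 20 mM HEPES pH 7.5 with CHAPS, BSA / Evaluation: Caspase-3 cleavage activity downstream of Apaf-1 activation / Detection: Caspase-3-released Rh110 fluorescence, 540 nm emission, 480 nm excitation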
Rh110 act interf: Rh110 fluorescence interference by putative Apaf-1 activators, confirmation, artefact control for Apaf-1 activator project, biochemical, 20 µM. 980 tested, under 10 active. quenched caspase reaction, Ex480/Em540. shares compounds with Apaf-1 act. fluorescence interference (activity change), % at 20 µM, hits read low;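 active = mean activity change at or below -40% when tested at 20 µM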
Apaf-1 act conf: Apaf-1 activators, single-dose retest, confirmation, biochemical, fluorescence, DEVD-Rh110, 20 µM | 980 tested, 5% active | reconstituted apoptosome caspase-3 activity; active compounds read low | activity change, negative = activation, % at 20 µM | AID 504617, 2011 | shares compounds with Apaf-1 act;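 active = mean activity change at or below -40%, meaning activation of 40% or more, at 20 µM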
Apaf1 act interf: fluorescence interference of Apaf-1 activator hits, dose response, artefact control for Apaf-1 activator project; shares compounds with Apaf-1 act; fluorescence interference counterscreen, Apaf-1 activator assay; EC50, µM; 55 tested, under 10 active; call rule not given here
Of the large screens only hits and unclear results are named; the others gave an inactive call (follow-up assays come after a bar, where shown). Not all results are given here.

C/C(=N\NC(=O)CNc1cccc2ccccc12)c1ccccc1	none
CN(C)c1ccc(N/C=C/C(=O)C(C)(C)C)cc1	none
Cc1ccc(SCC(=O)Nc2nccs2)cc1	Apaf-1 act -524 | Rh110 act interf inactive | Apaf-1 act conf inactive
COCCCNC(=O)c1ccc2c3c(onc13)-c1ccccc1C2=O	none
COc1cc([N+](=O)[O-])ccc1NC(=O)COC(=O)c1ccc(NC(N)=O)cc1	Apaf-1 act -44 | Rh110 act interf inactive | Apaf-1 act conf -43 | Apaf1 act interf inactive
O=C(O)CC(C(=O)O)N1C(=O)/C(=C/C=C/c2ccco2)SC1=S (stereo not drawn)	none
NC(=O)CSc1nc2scc(-c3ccc(Cl)cc3)c2c(=O)n1Cc1ccccc1	none
NS(=O)(=O)c1ccc(NC(=O)c2ccc3nccnc3c2)cc1	Apaf-1 act -43.7 | Rh110 act interf inactive | Apaf-1 act conf inactive
Nc1ccn([C@H]2C[C@H](O)[C@@H](CO)O2)c(=O)n1	none
CCCn1nc(C(=O)Nc2ccc(-n3cnnn3)cc2)c2ccccc2c1=O	none
Cc1ccc(NC(=O)CSc2nc3ccccc3c(=O)n2CCCN2CCCCC2)cc1C	none
CCc1cccc(C)c1NC(=S)NCc1ccc2c(c1)cc(C)n2C	none
Nc1ccc2nc3c(c(Cl)c2c1)CCCC3	none
COc1cc2oc3ccccc3c2cc1N(CC(=O)N1CCCCC1)S(=O)(=O)c1ccc(C)cc1	Apaf-1 act -236 | Rh110 act interf inactive | Apaf-1 act conf inactive
CC(/C=C\c1cccnc1)=C/C(=O)O	Apaf-1 act -84 | Rh110 act interf inactive | Apaf-1 act conf -46 | Apaf1 act interf inactive
COc1ccc(Cn2c(N)c(C#N)c3nc4ccccc4nc32)cc1OC	none
CCCCNc1cc(NC(C)=O)cc2cc(OC)c(OC)cc12	none
CCN1CCN(Cc2ccc(NC(=O)c3cc(NC(=O)c4cc(-c5ccc(OC)cc5)n[nH]4)cc(OC)c3)cc2C(F)(F)F)CC1	none
Cc1ccc(SC(C)c2nc(-c3ccccc3)no2)cc1 (stereo not drawn)	Apaf-1 act -247.1 | Rh110 act interf inactive | Apaf-1 act conf inactive
Cc1cc2cc(CNC(=O)NC3CCCCC3)ccc2n1C	none
CCN(CC)C(=O)[C@H]1CC(CC(=O)NC/C=C(\C)CCC=C(C)C)C(=O)N2CCc3c([nH]c4ccc(OC)cc34)[C@]12C (stereo partly drawn)	none
C=C(C)Cc1c(C)c(C#N)c2[nH]c3ccccc3n2c1=O	none
COc1ccc(-c2[nH]nc3oc(=O)cc(C)c23)cc1	Apaf-1 act -135 | Rh110 act interf inactive | Apaf-1 act conf inactive
O=C(c1ccc(Cn2c(=O)[nH]c3ccccc3c2=O)cc1)N1CCN(c2ccc(Cl)cc2)CC1	none
O=C(N/N=C\C=C\c1ccc([N+](=O)[O-])o1)c1cccs1	none
CC(=O)Nc1ccc(C(=O)COC(=O)c2nc3nc(C)cc(C)n3n2)cc1	none
CC(C)OP(=O)(OC(C)C)C(Nc1ccccn1)c1ccc(F)cc1 (stereo not drawn)	none
CC(=O)Nc1cccc(NC(=S)Nc2cccc3ccccc23)c1	none
O=C1Nc2ccccc2N2CCCC12 (stereo not drawn)	none
O=C(O)c1ccc(S(=O)(=O)/N=C2\C=C(Nc3ccccc3F)C(=O)c3ccccc32)cc1	none
CCCC(C)NC(=O)c1cc(C(=O)OC)cc([N+](=O)[O-])c1 (stereo not drawn)	Apaf-1 act -108 | Rh110 act interf inactive | Apaf-1 act conf inactive
C=CCn1c(N)c(C(=O)OC(C)(C)C)c2nc3ccccc3nc21	none
O=C(NCc1cccs1)c1cccnc1C(=O)O	Apaf-1 act -79.2 | Rh110 act interf inactive | Apaf-1 act conf inactive
O=C(Cc1cc(=O)[nH][nH]1)N/N=C/c1cccc2ccccc12	none
COCCNC(=O)c1onc(CSc2ccccc2)c1C(=O)O	Apaf-1 act -44.0 | Rh110 act interf inactive | Apaf-1 act conf inactive
CC(=O)[C@H]1CC[C@H]2[C@@H]3CCC4=CC(=O)CC[C@]4(C)[C@H]3CC[C@]12C	none
COc1ccc(C(=O)c2c(C(F)(F)F)oc3c2C(=O)c2ccccc2C3=O)cc1	none
CCOC(CNc1ncnc2c1cnn2C)OCC	Apaf-1 act -143 | Rh110 act interf inactive | Apaf-1 act conf inactive
CC(=O)c1ccc(Nc2nc(-c3cccnc3)cs2)cc1	Apaf-1 act -208 | Rh110 act interf inactive | Apaf-1 act conf inactive
CCOC(=O)N1CCC(Nc2c(-c3ccc(C)c(C)c3)c(=O)c2=O)CC1	Apaf-1 act -201.7 | Rh110 act interf inactive | Apaf-1 act conf inactive
Cc1cc(Cl)ccc1NC(=O)c1ccc2c(c1)CCN2S(C)(=O)=O	Apaf-1 act -170 | Rh110 act interf inactive | Apaf-1 act conf inactive
CC1=NN(c2ccccc2)C(=O)/C1=C\N(O)c1ccccc1	none
Cc1[nH]n(-c2ccccc2)c(=O)c1C(C[N+](=O)[O-])c1ccccc1Cl (stereo not drawn)	none
CCC(C)Nc1ccc(NC(C)CC)cc1 (stereo not drawn)	none
O=S(=O)(Nc1ccc(S(=O)(=O)Nc2ncccn2)cc1)c1ccccc1	Apaf-1 act -509.7 | Rh110 act interf inactive | Apaf-1 act conf inactive
COc1ccc(CC2=CC(=O)c3ccccc3C2=O)cc1	none
O=C(O)CCCN1C(=O)/C(=C\c2ccc(-c3nc4ccccc4s3)o2)SC1=S	Apaf-1 act -81 | Rh110 act interf inactive | Apaf-1 act conf -120 | Apaf1 act interf inactive
CCOC(=O)c1c(C)oc2c1c(C=NCCC(=O)O)c(O)c1ccccc12	none
CCN(CC)CCOC(=O)c1ccc(N/C=C(/C#N)c2nc(-c3cccc(OC)c3)cs2)cc1	none
Cc1nn2c(-c3ccncc3)nnc2c2ccccc12	none
CCC(CO)Oc1cc(NCc2ccc(F)cc2)c2ncn(C(C)C)c2c1 (stereo not drawn)	none
COCc1cc(=O)oc2cc(NC(=O)c3ccc(C(C)(C)C)cc3)ccc12	Apaf-1 act -64 | Rh110 act interf inactive | Apaf-1 act conf inactive
CCCCc1ccc(NC(=O)c2ccc(NS(C)(=O)=O)cc2)cc1	Apaf-1 act -102 | Rh110 act interf inactive | Apaf-1 act conf inactive
O=C1c2[nH]nc(-c3ccccc3O)c2C(c2cccc(Cl)c2)N1Cc1ccco1 (stereo not drawn)	none
CN(C)c1ncc(C2=C(Cl)C(=O)C(N3CCCC3)=C(Cl)C2=O)s1	none
Cc1ccc(S(=O)(=O)N(C)C)cc1NC(=O)CSc1nc2ncc(Cl)cc2[nH]1	Apaf-1 act -111 | Rh110 act interf inactive | Apaf-1 act conf inactive
COC(=O)c1cccnc1-n1c(=O)c2cccnc2n(Cc2cccc([N+](=O)[O-])c2)c1=O	Apaf-1 act -65 | Rh110 act interf inactive | Apaf-1 act conf inactive

Assay outcomes from PubChem.
